S1P3 agonist: agonists of human S1P3 receptor | S1P3 NFAT-BLA reporter cells, agonism, FRET ratio; relative to 1 µM S1P, basal subtracted | activation, % at 4.5 µM | 60,000 compounds, 0.1% hits | AID 373;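 active = activation above the screen-wide mean plus 3 SD, cut at about 4.5% in these data, passing the limit was not always enough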
Target sequence (Q99500 whole entry, looked up): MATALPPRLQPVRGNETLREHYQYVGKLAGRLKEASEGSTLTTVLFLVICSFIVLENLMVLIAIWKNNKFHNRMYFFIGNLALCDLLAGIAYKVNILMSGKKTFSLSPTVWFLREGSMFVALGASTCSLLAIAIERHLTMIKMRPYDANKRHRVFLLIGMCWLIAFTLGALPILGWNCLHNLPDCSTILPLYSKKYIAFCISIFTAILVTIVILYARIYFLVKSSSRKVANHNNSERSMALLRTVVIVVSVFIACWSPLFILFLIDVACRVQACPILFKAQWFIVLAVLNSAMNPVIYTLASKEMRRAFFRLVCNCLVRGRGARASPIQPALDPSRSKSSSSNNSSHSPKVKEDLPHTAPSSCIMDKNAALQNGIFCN
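Assay system: stable CHO line with human S1P3, Gα16, NFAT-BLA reporter; Detection: FRET β-lactamase substrate fluorescence, excitation 405 nm, 460/535 nm emission ratio, background-subtracted; Read-out: percent activation versus median 1 µM S1P response, basal-subtracted, per plate; Incubation: cells plated overnight, compound 4 h 37 °C, substrate 2 h RT.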
5HT1a antag: blocks the human serotonin 5-HT1a receptor; CHO 5-HT1a Ga15 NFAT-bla reporter, antagonist mode; 62,000 compounds, 0.68% hits; AID 612; inhibition, % at 10 µM; P08908;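 active = inhibition above the mean of all tested compounds plus 3 SD, cut at about 43% in these data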;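 note: receptor stimulated by 5-CT agonist at 100 nM near EC80; beta-lactamase reporter measured by ratiometric fluorescence of a cleavable substrate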
S1P1 ag pot: activates or potentiates agonism at human S1P1 receptor; AID 449; activation, % at 9.5 µM; 56,000 compounds, 0.57% hits; S1P1 CRE-bla cells, forskolin, beta-lactamase FRET, potentiator mode; S1P1 agonist co-added at EC20, 2 nM; 100% = saturating reference agonist, 0% = basal;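 active = activation above a cutoff set at the mean activation of all tested compounds plus 3 SD, cut at about 54% in these data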;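 note: forskolin at 4 µM as EC80 and the EC20 agonist is SEW2871; 100% = SEW2871 at its EC100 plus forskolin at EC80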
HTR1E antagonist: 5-HT1E (human) receptor antagonism. P28566. CHO 5-HT1E Ga15 NFAT-bla reporter, FRET, antagonist. inhibition, % at 6 µM. 65,000 compounds, 0.99% hits. AID 571;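 active = inhibition above a set limit, the mean inhibition across every tested compound plus 3 SD, cut at about 29% in these data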;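 note: signal is the 460 over 535 nm emission ratio of beta-lactamase substrate; 0% = agonist plus DMSO wells and 100% = wells without agonist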
HTR1E agonist: agonists of human 5-HT1E serotonin receptor; P28566; CHO 5-HT1E Ga15 NFAT-bla reporter, FRET; 0% DMSO wells, 100% control agonist wells; activation, % at 6 µM; 65,000 compounds, 0.69% hits;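 active = activation above a set limit, the screen-wide mean activation plus 3 SD, cut at about 8.5% in these data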;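 note: 100% = positive control agonist at 1 µM giving full maximal response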
HTR1A agonist: agonists of human 5-HT1a serotonin receptor. P08908. CHO 5-HT1a Ga15 NFAT-bla reporter, FRET ratio; 0% basal, 100% maximal reference agonist. activation, % at 10 µM. 65,000 compounds, 0.56% hits. AID 567;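 active = activation above the screen-wide mean activation plus 3 SD, cut at about 19% in these data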;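 note: 0% = DMSO wells and 100% = 5-CT at EC100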
Numbers without * were called inactive; . = no result given. Compounds with a hit are over-represented: about 3% of the library has one in this group of screens.

SMILES | S1P3 agonist | 5HT1a antag | S1P1 ag pot | HTR1E antagonist | HTR1E agonist | HTR1A agonist
O=C(CCN1C(=O)c2ccccc2C1=O)N1CCCCCC1 | -1 | -12 | 0 | -3 | 0 | -1
Cc1cc(C)n(-c2nc(SCC(=O)NCC3CCCO3)c3c4c(sc3n2)CCCC4)n1 (centres undefined) | -2 | 23 | -3 | 15 | -1 | -3
COc1ccccc1N1CCN(CCc2n[nH]c(=S)n2-c2ccccc2)CC1 | -2 | 69* | -8 | 3 | 30* | 2
Cc1ccc(S(=O)(=O)CCc2nc3ccccc3n2CCC#N)cc1 | . | 3 | . | -4 | -1 | 1
Cn1c(=O)c2c(nc3sccn32)n(C)c1=O | . | -395 | . | 6 | -1 | 0
Cc1cc(C(C)(C)C)c(O)c(C)c1CC1=NCCN1 | 0 | . | 4 | 4 | 76* | 81*
CN1CCN(c2nc(-c3ccccc3)c3cc(Cl)ccc3n2)CC1 | 13 | -30 | -41 | 0 | 8 | 30*
CCOc1cccc(-c2nnc3sc(C4CCCCC4)nn23)c1 | 7 | . | 42 | 10 | 0 | 1
CCOc1ccc(-c2[nH]ncc2Oc2ccccc2OC)c(O)c1 | 0 | -3 | -4 | -3 | 1 | -4
CC(=O)C1=C(C)NC(SCC(=O)c2cc(Cl)ccc2Cl)=C(C#N)C1c1ccco1 (centres undefined) | -2 | 33 | 52 | 31* | 0 | -3
O=C1NCCN1Cc1cccc(Cl)c1 | 0 | 5 | -1 | -3 | 0 | 28*
O=C(CSc1nnc(Cn2nnc3ccccc32)o1)N(Cc1ccc(F)cc1)c1ccccc1 | -2 | 5 | 68* | 17 | 0 | -1
COc1ccc(O)c(-c2cc(-c3cccs3)[nH]n2)c1 | -2 | 51* | -11 | 8 | -2 | -1
O=C1C=C(N2CCN(C3=CC(=O)CCC3)CC2)CCC1 | -4 | . | 11 | -5 | -2 | 4
CN(c1ccccc1)c1nc(N2CCCC2)nc(-n2ccnc2)n1 | -2 | 53* | 0 | 14 | 0 | 1
CCc1ccc(NC(=O)CNS(=O)(=O)c2c(C)noc2C)cc1 | 0 | -8 | 10 | -10 | 0 | -4
C/C(N)=C(/C#N)C(=O)CSc1nnc(SCc2ccc(Cl)cc2)s1 | 0 | -10 | 60* | -3 | 0 | -2
CCCCOc1ccc(S(=O)(=O)Nc2cccnc2)cc1 | -1 | 2 | 85* | 3 | 0 | -4
Cc1ccc(Cl)cc1N1CCN(C(=O)C2CCN(c3nnc(-n4cccc4)s3)CC2)CC1 | -2 | 5 | 87* | -11 | 3 | 0
O=C(CSc1nc2ccccc2o1)Nc1ccc(N2CCOCC2)c(Cl)c1 | -2 | -4 | 119* | 12 | 0 | 1
Cc1ccc2[nH]c(=O)c(CN(Cc3ccco3)C(=O)c3ccncc3)cc2c1 | -1 | 5 | 17 | 13 | 0 | -6
CCS(=O)(=O)N1CCN(c2cccc(C)c2C)CC1 | 0 | -22 | -14 | -12 | 0 | 1
CCOc1ccccc1CN(Cc1ccco1)S(=O)(=O)c1ccc(-n2cnnn2)c(OC)c1 | 0 | 54* | -6 | 17 | 0 | -3
CCOC(=O)N1CCC(NC(=O)c2ccc(CS(=O)(=O)c3ccccc3C)o2)CC1 | 1 | 5 | -10 | -6 | 2 | 39*
COc1ccccc1-c1cc(C(F)(F)F)nc(N2CCCC2)n1 | . | -7 | . | 2 | -1 | 6
SMILES | S1P3 agonist | 5HT1a antag | S1P1 ag pot | HTR1E antagonist | HTR1E agonist | HTR1A agonist
Cc1nc2sc(C(c3ccccc3)N3CCN(C)CC3)c(O)n2n1 (centres undefined) | -1 | 0 | -14 | 0 | 1 | -6
CCCC(=O)C1=C(c2ccccc2)C(C#N)(C#N)C(C#N)=C1N | 1 | -5 | 20 | 1 | 0 | -2
O=C(CCN1CCN(c2ccccc2)CC1)Nc1ccc2c(c1)OCO2 | -1 | 83* | . | -3 | -1 | 9
CC1=C(C(=O)NC2CCC(C)CC2)C2(CCC(C)CC2)OC1=O (centres undefined) | -1 | 3 | -13 | 12 | 0 | 1
O=C(CSc1nnc(COc2ccc3c(c2)CCCC3)o1)Nc1ccc(F)cc1 | -1 | 0 | -8 | 4 | 9.3* | -1
COC(=O)C1=CN(C(C)C)C=C(C(=O)OC)C1c1cccc(OC)c1 | 2 | -21 | -25 | -5 | 5 | 23*
CCN1CCN(C(=O)CS(=O)Cc2nc(-c3ccc(OC)cc3)oc2C)CC1 (centres undefined) | -1 | -10 | 2 | -4 | 0 | -3
N#CCSc1nnc(-c2ccccc2O)n1CCc1ccccc1 | 3 | -6 | 17 | -6 | -1 | 1
Cc1cc(C)n(-c2ccc(C(=O)NC3=NCCS3)cc2)n1 | -1 | 12 | 10 | 0 | 2 | 2
Cc1cc(S(=O)(=O)NCCCN2CCOCC2)ccc1F | 0 | 6 | -10 | 1 | 0 | -2
COc1cc(NC(=O)c2cc3c(C)nc4ccccc4c3o2)cc(OC)c1OC | -1 | 0 | -24 | 11 | 0 | 5
CCCC(=O)Nc1ccc2oc(-c3ccc(OC)c(Br)c3)nc2c1 | 0 | -10 | 98* | 6 | 0 | 1
CCSc1ccccc1C(=O)NCc1ccc2c(c1)OCO2 | 0 | 19 | 0 | 14 | -1 | -2
Cc1nc2cccc(C(=O)NCc3ccccc3)c2o1 | -2 | 11 | 17 | 7 | 0 | -3
COc1ccc(-c2nc(CS(=O)CC(=O)N3CCCC3)c(C)o2)cc1 (centres undefined) | 0 | -3 | -14 | 10 | 0 | 101*
Cc1cc(C)n(-c2nc3c(c(=O)[nH]c(=O)n3C)n2C(C)C)n1 | 0 | -1 | 4 | 0 | 1 | 0
O=C(Nc1ccc(-c2nc3ncccc3o2)cc1)c1ccc(Br)o1 | 0 | 9 | . | 62* | 1 | -2
COc1cccc(NC(=O)CSc2ncnc3c2oc2ccccc23)c1 | -2 | 6 | -5 | 31* | -1 | 2
Cc1ccc(-n2ncc3c(N4CCCC4)ncnc32)c(C)c1 | -3 | . | -11 | 13 | 0 | 0
COc1ccccc1NC(=O)Nc1nnc(C(C)C)s1 | -3 | . | 21 | 29* | 0 | 0
Cc1ccc(-c2c3c(=O)n(C)c(=O)n(C)c3c3c(C)cc(C)nn23)cc1 | -2 | 8 | 34 | 11 | 0 | -2
O=C(NC1CCCCC1)C(c1ccco1)N(Cc1ccco1)C(=O)c1ccco1 (centres undefined) | -1 | 49* | 9 | -5 | -1 | 1
CC(C)COC(=O)NCCOC(=O)Nc1cccc(Cl)c1 | -1 | 6 | 70* | -2 | 0 | -3
c1ccc(-c2cc3c(ccc4nonc43)nn2)cc1 | -1 | -5 | -26 | -6 | 0 | -1

Source: PubChem BioAssay
